High-throughput results: PubChem BioAssay, Sanford-Burnham Center for Chemical Genomics
A selection: hits, their analogues and other compounds. The true share with any hit is near 3%.
SENP8 block-1 – human SENP8 protease inhibitors, primary screen, biochemical, fluorescence, Nedd8 protein substrate, uHTS. Sentrin-specific protease 8 (Homo sapiens), Q96LD8. recombinant SENP8. inhibition, % at 20 µM. actives 0.64% (n = 360,000). AID 602440, 2012; in the data active = inhibition mostly above about 40%, no sharp cut-off; inactive = mostly below about 27%
SENP6 inh – SENP6 protease inhibitors, primary screen, biochemical, luminescence, uHTS | Recombinant SENP6 catalytic domain, aminoluciferin luminescence | inhibition, % at 10 µM | actives 1.8% (n = 330,000) | AID 2599, 2010;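 active = inhibition above about 50% at the single tested dose, limit read from the data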;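 note: plate controls were DMSO wells with enzyme for no effect and DMSO wells lacking enzyme for full effect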
SENP8 block-2 – SENP8 protease inhibitors, primary screen, biochemical, luminescence; purified SENP8, Z-RLRGG-aminoluciferin cleavage; inhibition, % at 10 µM; actives 1.2% (n = 330,000); AID 2540, 2010; in the data active = inhibition above about 50%
Apaf1 inhib – inhibitors of human Apaf-1 apoptosome, primary screen, biochemical, DEVD-Rh110 fluorescence, uHTS; inhibition, % at 20 µM; reconstituted apoptosome caspase-3 activity; actives 0.71% (n = 330,000); active = inhibition of at least 40% at 20 µM;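 note: plate controls were DMSO wells for no effect and DEVD-CHO caspase inhibitor wells for full effect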
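Material: reconstituted apoptosome with Apaf-1, cytochrome c, caspase-9, procaspase-3, dATP / Buffer or medium: pH 7.5 Hepes buffer with CHAPS, BSA, DTT / Also added: cytochrome c with DEVD-Rh110 / Schedule: compound with Apaf-1, dATP, procaspase-3 30 min, then 50 min reaction, room temperature / Technique: rhodamine 110 fluorescence at Ex 480/Em 540 nm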
SENP7 inh – SENP7 protease inhibitors, primary screen, biochemical, luminescence, uHTS; AID 434973, 2010; Sentrin-specific protease 7 (Homo sapiens), Q9BQF6; recombinant SENP7, Z-RLRGG-aminoluciferin luminescence, 40 min; actives 1.5% (n = 330,000); inhibition, % at 5 µM;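 active = inhibition above about 50% at the single test dose, limit read from the data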;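 note: plate controls were DMSO with enzyme for no effect and no enzyme buffer wells for full effect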
UBC13 inh – UBC13 polyubiquitin chain formation inhibitors, primary screen, biochemical, TR-FRET, uHTS | inhibition, % at 20 µM | Ubiquitin-conjugating enzyme E2 N (Homo sapiens), P61088 | actives 0.47% (n = 330,000) | AID 485273, 2010; in the data active = inhibition above about 45%, passing the limit was not always enough
Apaf-1 inh conf – Apaf-1 inhibitors, single-dose retest, confirmation, biochemical, fluorescence, DEVD-Rh110, 20 µM; AID 504614, 2011; actives 25% (n = 1,800); reconstituted apoptosome, caspase-3 DEVD-Rh110 fluorescence; shares compounds with Apaf1 inhib; inhibition, % at 20 µM;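 active = mean inhibition of at least 40% at 20 µM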;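 note: plate controls were DMSO wells for no effect and DEVD-CHO caspase inhibitor control wells for full effect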
Rh110 quench – Rh110 fluorescence interference by putative Apaf-1 inhibitors, confirmation, artefact control for Apaf-1 inhibitor project, biochemical, 20 µM; shares compounds with Apaf1 inhib; quenched caspase reaction; activation (fluorescence interference), % at 20 µM; 1,800 tested, under 10 active; AID 504615, 2011;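 active = signal rise of 40% or more at 20 µM, treated as a fluorescence artifact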
Fluor interf inh – fluorescence interference of Apaf-1 inhibitor hits, dose response, artefact control for Apaf-1 inhibitor project; 460 tested, under 10 active; fluorescence interference counterscreen, Apaf-1 assay format; AID 588538, 2011; shares compounds with Apaf1 inhib; IC50, µM; call rule not given here
Starred values were filed as active, the others as inactive; x = no result shown; ! = not active in a repeat.

SMILES	SENP8 block-1	SENP6 inh	SENP8 block-2	Apaf1 inhib	SENP7 inh	UBC13 inh	Apaf-1 inh conf	Rh110 quench	others
O=C(NC1CCCCC1)C(C1CC1)n1c(=O)c(-c2cc3ccccc3[nH]2)nc2ccccc21 (centres undefined)	-380	x	x	x	x	x	x	x
Cc1ccc2c(c1)c1ccc3c(c1n2C)C(=O)C=CC3=O	-286	-12	-20	57*	5	-25	40*	2	Fluor interf inh=>100
CCn1c2ccccc2c2nnc(SCC(=O)c3c(N)n(C)c(=O)n(C)c3=O)nc21	-41	-2	-7	54*	0	-6	12	8
O=C(NC(c1ccc(Cl)cc1)c1ccsc1)C1CCN(Cc2ccc(Oc3ccccc3)cc2)CC1 (centres undefined)	13	x	x	x	x	x	x	x
CCSc1nnc(NC(=O)c2ccco2)s1	-19	-8	-7	-10	0	-13	x	x
CCCCCCCCCn1c2c(c(=N)c3c1CCC3)CCCC2	11	-7	-1	51*	7	41	20	9
O=c1oc2ccccc2cc1-c1nnc(-c2cccc(Br)c2)o1	-286	2	-16	-2	43	16	x	x
COc1ccc(C(=O)/C=C/Nc2cccc(C)n2)cc1OC	-138	34	22	1	25	5	x	x
CC(=O)Nc1ccc2oc(-c3ccccc3)nc2c1	-447	40	20	6	32	16	x	x
CCOC(=O)[C@]12CCC=C1N(Cc1cccc3ccccc13)C(=O)[C@H](CC(=O)N1CCSCC1)C2	4	x	x	x	x	x	x	x
Cc1cc2cc(C(c3nnnn3Cc3ccco3)N3CCc4ccccc4C3)c(=O)[nH]c2cc1C (centres undefined)	-313	19	-1	41*	5	-7	24	10
CC(=O)Nc1ccc2nc3ccccc3nc2c1	-245	5	-5	50*	9	-28	9	2
Cc1cccc(/C(N)=N/OC(=O)Cc2ccccc2)c1	2	8	-12	6	-13	6	x	x
O=C(OCC(=O)N1CCN(S(=O)(=O)c2ccc(Cl)cc2)CC1)c1ccc([N+](=O)[O-])o1	22	14	-15	69*	11	-9	14	3
Cc1ccc2cc(C(c3nnnn3Cc3ccccc3)N3CCc4ccccc43)c(=O)[nH]c2c1 (centres undefined)	-67	9	-4	43*	-2	6	18	4
CC(=O)Nc1ccc(C(=O)COC(=O)c2nc3nc(C)cc(C)n3n2)cc1	2	3	-8	41*	-7	-11	10	2
CC1=NN(c2ccc(C(=O)O)cc2)C(=O)/C1=C\c1ccc(OC(=O)c2cccs2)cc1	61*	8	-4	75*	36	-55	13	3
CCCn1c(/C=N/Nc2nc3ccccc3[nH]2)nc2ccccc21	-41	x	x	x	x	x	x	x
Oc1c(Br)cc(Br)cc1C=Nc1cccc2ncccc12	-8	72*	50*	97*	14	-42	56*	6	Fluor interf inh=>100
O=C1NC[C@@H](CCCCN2CCN(Cc3ccccc3)C(=O)C2=O)N(Cc2ccccc2)C1=O	14	x	x	x	x	x	x	x
CCCCC(=O)N(C)c1c(CC)nc2c(OCC(=O)c3ccc(Cl)cc3Cl)cccn12	-252	x	x	x	x	x	x	x
CN(C)/C=N/C(=S)Nc1cc(Cl)cc(Cl)c1	5	5	-2	2	6	29	x	x
O=C(O)CC1S/C(=N/N=C/c2ccc(-c3ccccc3[N+](=O)[O-])o2)NC1=O (centres undefined)	33	35	26	73*	17	-42	21	2
CCc1cccc(C)c1NC(=S)NCc1ccc2c(c1)cc(C)n2C	-33	-2	6	55*	6	4	21	6
